In ChEMBL document CHEMBL5303300, “EUbOPEN Chemogenomics Library - Multiplex” (2023):
“And” between values parts separate entries of the source, which are not always exact repeats. Equal entries are not always repeated.

Key:
[1] = system: HEK-293T; test: Multiplex assay against HEK293T; format: toxicity, cell-based; details: human, number of replicates 2
Outline: (§1)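 On a CQ1 microscope at 37°C and 5% CO2, live cells were imaged after compound addition. They had been stained at seeding with Hoechst33342, BioTracker Green Microtubule Cytoskeleton Dye, MitoTracker Red and Annexin V Alexa Fluor 680. CellPathfinder machine-learning gating assigned cells to Hoechst high-intensity objects or normal cells, normal cells to healthy, pyknosed or fragmented nuclei, and pyknosed cells to mitotic or apoptotic. Tubulin, mitochondrial-mass and membrane-permeability phenotypes are per cents of healthy-nucleus cells.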

[2] = system: Fibroblast; test: Multiplex assay against human fibroblast; format: toxicity, cell-based; details: number of replicates 2; outline: as §1
[3] = 24 h, 10 µM, compound concentration 10 uM
[4] = 48 h, 1 µM, compound concentration 1 uM
[5] = 48 h, 10 µM, compound concentration 10 uM
[6] = 12 h, 1 µM, compound concentration 1 uM
[7] = 12 h, 10 µM, compound concentration 10 uM
[8] = 24 h, 1 µM, compound concentration 1 uM

`CC(=O)N(CCN(C)C)c1ccc(N/C(=C2\C(=O)Nc3cc(Cl)ccc32)c2ccccc2)cn1` was tested, and the “Population Hoechst High Intensity Objects (%)” value [1, 3] was 20% and 23%, the “Population Membrane Permeable-Phenotype (%)” value [1, 3] was 0% and 2% and the “Population Mitochondria Different-Phenotype (%)” value [1, 3] was 95% and 92%. For the same compound, the “Population Mitotic Cells (%)” value [1, 3] was 12% and 5%, the “Population Normal (%)” value [1, 3] was 79% and 76% and the “Population Pyknosed Nuclei (%)” value [1, 3] was 13% and 12%. The “Population Tubulin-Different-Phenotype (%)” value [1, 3] was 93% and 92%, the “Total Cell Count” value [1, 3] was 229 and 181 and the “Population Apoptotic (%)” value [1, 4] was 12% and 13%. For the same compound, the “Population Fragmented Nuclei (%)” value [1, 4] was 11% and 6%, the “Population Healthy Nuclei (%)” value [1, 4] was 83% and 88% and the “Population Hoechst High Intensity Objects (%)” value [1, 4] was 7% and 9%. For the same compound, the “Population Membrane Permeable-Phenotype (%)” value [1, 4] was 3%, the “Population Mitochondria Different-Phenotype (%)” value [1, 4] was 1% and 3% and the “Population Mitotic Cells (%)” value [1, 4] was 87% and 86%. The “Population Normal (%)” value [1, 4] was 93% and 90%, the “Population Pyknosed Nuclei (%)” value [1, 4] was 4% and 5% and the “Population Tubulin-Different-Phenotype (%)” value [1, 4] was 25% and 29%. The “Total Cell Count” value [1, 4] was 1828 and 1568, the “Population Apoptotic (%)” value [1, 5] was 86% and 90% and the “Population Fragmented Nuclei (%)” value [1, 5] was 9% and 5%. For the same compound, the “Population Healthy Nuclei (%)” value [1, 5] was 81% and 83%, the “Population Hoechst High Intensity Objects (%)” value [1, 5] was 20% and 19% and the “Population Membrane Permeable-Phenotype (%)” value [1, 5] was 0% and 3%. For the same compound, the “Population Mitochondria Different-Phenotype (%)” value [1, 5] was 77% and 80%, the “Population Mitotic Cells (%)” value [1, 5] was 13% and 10% and the “Population Normal (%)” value [1, 5] was 79% and 80%. The “Population Pyknosed Nuclei (%)” value [1, 5] was 8% and 10%, the “Population Tubulin-Different-Phenotype (%)” value [1, 5] was 93% and the “Total Cell Count” value [1, 5] was 324 and 235. The “Population Apoptotic (%)” value [2, 6] was 45% and 32%, the “Population Fragmented Nuclei (%)” value [2, 6] was 15% and 19% and the “Population Healthy Nuclei (%)” value [2, 6] was 54% and 64%. The “Population Hoechst High Intensity Objects (%)” value [2, 6] was 0%, the “Population Membrane Permeable-Phenotype (%)” value [2, 6] was 13% and 3% and the “Population Mitochondria Different-Phenotype (%)” value [2, 6] was 2% and 4%. The “Population Mitotic Cells (%)” value [2, 6] was 54% and 67%, the “Population Normal (%)” value [2, 6] was 100% and the “Population Pyknosed Nuclei (%)” value [2, 6] was 30% and 16%. For the same compound, the “Population Tubulin-Different-Phenotype (%)” value [2, 6] was 26% and 21%, the “Total Cell Count” value [2, 6] was 176 and 230 and the “Population Apoptotic (%)” value [2, 7] was 60% and 50%. The “Population Fragmented Nuclei (%)” value [2, 7] was 15% and 20%, the “Population Healthy Nuclei (%)” value [2, 7] was 50% and 56% and the “Population Hoechst High Intensity Objects (%)” value [2, 7] was 0%. For the same compound, the “Population Membrane Permeable-Phenotype (%)” value [2, 7] was 6% and 10%, the “Population Mitochondria Different-Phenotype (%)” value [2, 7] was 35% and 27% and the “Population Mitotic Cells (%)” value [2, 7] was 39% and 50%. For the same compound, the “Population Normal (%)” value [2, 7] was 100% and 99%, the “Population Pyknosed Nuclei (%)” value [2, 7] was 33% and 22% and the “Population Tubulin-Different-Phenotype (%)” value [2, 7] was 88% and 81%. For the same compound, the “Total Cell Count” value [2, 7] was 151 and 211, the “Population Apoptotic (%)” value [2, 8] was 60% and 63% and the “Population Fragmented Nuclei (%)” value [2, 8] was 17% and 22%. The “Population Healthy Nuclei (%)” value [2, 8] was 56% and 62%, the “Population Hoechst High Intensity Objects (%)” value [2, 8] was 0% and the “Population Membrane Permeable-Phenotype (%)” value [2, 8] was 7%. For the same compound, the “Population Mitochondria Different-Phenotype (%)” value [2, 8] was 1% and 4%, the “Population Mitotic Cells (%)” value [2, 8] was 39% and 36% and the “Population Normal (%)” value [2, 8] was 99%. The “Population Pyknosed Nuclei (%)” value [2, 8] was 26% and 15%, the “Population Tubulin-Different-Phenotype (%)” value [2, 8] was 25% and 24% and the “Total Cell Count” value [2, 8] was 176 and 221. For the same compound, the “Population Apoptotic (%)” value [2, 3] was 81% and 82%, the “Population Fragmented Nuclei (%)” value [2, 3] was 17% and 15% and the “Population Healthy Nuclei (%)” value [2, 3] was 41% and 46%. The “Population Hoechst High Intensity Objects (%)” value [2, 3] was 2% and 0%, the “Population Membrane Permeable-Phenotype (%)” value [2, 3] was 8% and 3% and the “Population Mitochondria Different-Phenotype (%)” value [2, 3] was 63% and 70%. For the same compound, the “Population Mitotic Cells (%)” value [2, 3] was 18% and 17%, the “Population Normal (%)” value [2, 3] was 97% and 100% and the “Population Pyknosed Nuclei (%)” value [2, 3] was 41% and 37%. The “Population Tubulin-Different-Phenotype (%)” value [2, 3] was 90% and 83%, the “Total Cell Count” value [2, 3] was 149 and 170 and the “Population Apoptotic (%)” value [2, 4] was 80% and 68%. The “Population Fragmented Nuclei (%)” value [2, 4] was 19% and 25%, the “Population Healthy Nuclei (%)” value [2, 4] was 59% and 61% and the “Population Hoechst High Intensity Objects (%)” value [2, 4] was 0%. For the same compound, the “Population Membrane Permeable-Phenotype (%)” value [2, 4] was 9% and 7%, the “Population Mitochondria Different-Phenotype (%)” value [2, 4] was 2% and 5% and the “Population Mitotic Cells (%)” value [2, 4] was 20% and 31%. For the same compound, the “Population Normal (%)” value [2, 4] was 99% and 100%, the “Population Pyknosed Nuclei (%)” value [2, 4] was 21% and 13% and the “Population Tubulin-Different-Phenotype (%)” value [2, 4] was 36% and 29%. The “Total Cell Count” value [2, 4] was 167 and 217, the “Population Apoptotic (%)” value [2, 5] was 94% and 95% and the “Population Fragmented Nuclei (%)” value [2, 5] was 25% and 23%. The “Population Healthy Nuclei (%)” value [2, 5] was 25% and 17%, the “Population Hoechst High Intensity Objects (%)” value [2, 5] was 0% and the “Population Membrane Permeable-Phenotype (%)” value [2, 5] was 15% and 6%. For the same compound, the “Population Mitochondria Different-Phenotype (%)” value [2, 5] was 48% and 43%, the “Population Mitotic Cells (%)” value [2, 5] was 5% and 4% and the “Population Normal (%)” value [2, 5] was 99% and 100%. The “Population Pyknosed Nuclei (%)” value [2, 5] was 48% and 58%, the “Population Tubulin-Different-Phenotype (%)” value [2, 5] was 89% and 81% and the “Total Cell Count” value [2, 5] was 152 and 178.
